Measured values reported in ChEMBL document CHEMBL2016546, “Synthesis, characterization, molecular docking and cytotoxic activity of novel plumbagin hydrazones against breast cancer cells” (Bioorg Med Chem Lett, 2012).
pIC50: −log10 of the molar value. Activity calls are given as the source filed them. No cut-off for these calls is given here.

Legend:
[1] = Partition coefficient, log P pf the compound; type: physicochemical; conditions: octanol/water
MDA-MB-468 = assay: Antiproliferative activity against ER-negative human MDA-MB-468 cells after 48 hrs by MTT assay; type: functional, cell-based; conditions: MDA-MB-468, 48 h
Summary of the method: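 MDA-MB-468 cells plated at 3 × 10³/well in medium containing 10% fetal calf serum, penicillin (50 U/mL) and streptomycin, at 37 °C under 5% CO₂. DMSO-dissolved compounds were added 24 h post-seeding and exposure lasted 48 h. MTT (0.5 mg/mL) was applied for 2 h at 37 °C, then DMSO for 30 min at room temperature. Eight wells per treatment, at least three independent repeats.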

[2] = biological target: Transcription factor p65 (Homo sapiens) (UniProt Q04206); assay: Inhibition of NFkappaB p65 subunit expression in human MDA-MB-231 cells at 1.5 uM after 48 hrs by Western blot analysis; type: cell-based
Chain of Transcription factor p65 (Homo sapiens) (Q04206 whole entry): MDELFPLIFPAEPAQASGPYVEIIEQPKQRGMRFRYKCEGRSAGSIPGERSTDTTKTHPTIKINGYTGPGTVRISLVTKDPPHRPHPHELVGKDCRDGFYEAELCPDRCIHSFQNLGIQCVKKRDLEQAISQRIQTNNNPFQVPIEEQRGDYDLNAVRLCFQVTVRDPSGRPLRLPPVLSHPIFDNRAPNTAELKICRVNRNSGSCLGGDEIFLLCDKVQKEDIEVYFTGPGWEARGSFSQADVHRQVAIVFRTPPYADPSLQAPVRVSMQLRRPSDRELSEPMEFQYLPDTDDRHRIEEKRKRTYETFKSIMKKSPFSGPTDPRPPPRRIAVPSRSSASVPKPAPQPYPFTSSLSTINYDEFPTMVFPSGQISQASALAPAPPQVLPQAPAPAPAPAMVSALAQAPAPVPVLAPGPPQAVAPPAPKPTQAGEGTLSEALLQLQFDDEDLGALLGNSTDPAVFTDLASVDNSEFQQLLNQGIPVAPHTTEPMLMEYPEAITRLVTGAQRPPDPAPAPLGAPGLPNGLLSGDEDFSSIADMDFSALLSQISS
Summary of the method: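 MDA-MB-231 cells were exposed to compounds for 48 h, with a vehicle-treated control. NF-κB p65 subunit levels were detected by Western blot, using β-actin as the protein loading control.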

MCF7 = assay: Antiproliferative activity against ER-positive human MCF7 cells after 48 hrs by MTT assay; conditions: MCF7, 48 h
MDA-MB-231 = assay: Antiproliferative activity against ER-negative human MDA-MB-231 cells after 48 hrs by MTT assay; conditions: MDA-MB-231, 48 h

Structure (SMILES)	logP [1]	pIC50 (MDA-MB-468)	inhibition [2]	pIC50 (MCF7)	pIC50 (MDA-MB-231)	logP ([1]; read-out: logP)
CC1=CC(=O)c2c(O)cccc2C1=O [PLUMBAGIN]	0.89	5.60	Active	5.26	5.46	–
CC1=C/C(=N\NC(=O)c2cccnc2)c2c(O)cccc2C1=O	–	5.72	Active	5.57	5.72	3.13
CC1=C/C(=N\NC(=O)c2ccncc2)c2c(O)cccc2C1=O	–	5.48	Active	5.21	5.48	2.86
CC1=C/C(=N\NC(=O)c2ccccc2)c2c(O)cccc2C1=O	–	5.70	Active	5.55	5.68	4
CC1=C/C(=N\NC(=O)c2ccccc2O)c2c(O)cccc2C1=O	–	5.54	Active	5.28	5.42	4.17
